Experimental data taken from ChEMBL document CHEMBL3856220, “Synthesis and antileishmanial activity of C7- and C12-functionalized dehydroabietylamine derivatives” (Eur J Med Chem, 2016).
pIC50: −log10 of the molar value.

Tests used:
[1] = Selectivity index, ratio of CC50 for mouse J774 cells to IC50 for promastigote form of Leishmania donovani MHOM/IN/80/DD8; format: functional
Outline: (§1)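 Selectivity index computed as CC50 from the J774 resazurin viability assay divided by IC50 from the matching promastigote or intracellular amastigote resazurin assay.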

Leishmania infantum [2] = experiment: Leishmanicidal activity against promastigote form of Leishmania infantum MCAN/ES/96/BCN150 after 48 hrs by resazurin dye-based fluorometric method; format: functional; conditions: MCAN/ES/96/BCN150, 48 h
Outline: (§2)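 Promastigotes grown in Schneider's medium with 10% heat-inactivated FBS at 26 °C. 2.5×10^5 parasites/well. DMSO stocks at 100 mg/mL, diluted 1:2 in medium to final 100–0.78 µg/mL. 48 h at 26 °C, then 2.5 mM resazurin (20 µL) for 3 h. Fluorescence read at ex 535/em 590 nm, with growth inhibition corrected for signal-to-noise. Triplicates; IC50 by probit analysis.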

[3] = Selectivity index, ratio of CC50 for mouse J774 cells to IC50 for promastigote form of Leishmania guyanensis 141/93; format: functional; outline: as §1
[4] = Selectivity index, ratio of CC50 for mouse J774 cells to IC50 for amastigote form of Leishmania infantum MCAN/ES/96/BCN150 infected in mouse J774 cells; format: functional; outline: as §1
[5] = Selectivity index, ratio of CC50 for mouse J774 cells to IC50 for promastigote form of Leishmania infantum MCAN/ES/96/BCN150; format: functional; outline: as §1
Leishmania infantum [6] = experiment: Leishmanicidal activity against amastigote form of Leishmania infantum MCAN/ES/96/BCN150 infected in mouse J774 cells after 48 hrs by resazurin dye-based fluorometric method; format: functional, cell-based; conditions: MCAN/ES/96/BCN150, J774, 48 h
Outline: (§3)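 5×10^4 macrophages in RPMI-1640 infected with 5×10^5 promastigotes. L. infantum infection was 48 h at 37 °C; L. amazonensis was 24 h at 33 °C then 24 h at 37 °C. Free parasites washed off with RPMI-HEPES pH 7.4. Compound at 100–0.78 µg/mL (final), 48 h at 37 °C. Cells lysed with 0.02% SDS, then 3 days at 26 °C in Schneider's medium. Resazurin 3 h, fluorescence read. Triplicates; IC50 by probit analysis.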

[7] = Selectivity index, ratio of CC50 for mouse J774 cells to IC50 for amastigote form of Leishmania amazonensis MHOM/Br/79/Maria infected in mouse J774 cells; format: functional; outline: as §1
Leishmania amazonensis [8] = experiment: Leishmanicidal activity against amastigote form of Leishmania amazonensis MHOM/Br/79/Maria infected in mouse J774 cells after 48 hrs by resazurin dye-based fluorometric method; format: functional, cell-based; conditions: J774, 48 h; outline: as §3
[9] = Cytotoxicity against mouse J774 cells assessed as reduction of cell viability after 48 hrs by resazurin dye-based fluorometric method; format: toxicity
Outline: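 J774 murine macrophages grown in RPMI-1640 with 10% heat-inactivated FBS, penicillin/streptomycin, 37 °C, 5% CO2, and harvested mechanically at pre-confluence. Seeded at 5×10^4 cells/well and allowed to attach 2 h. Compound added at 100–0.78 µg/mL (1:2 series, final), 48 h exposure. Resazurin 2.5 mM (20 µL) then 3 h, fluorescence read. Triplicates. CC50 = 50% viability loss versus untreated.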

Leishmania guyanensis = experiment: Leishmanicidal activity against promastigote form of Leishmania guyanensis 141/93 after 48 hrs by resazurin dye-based fluorometric method; format: functional; conditions: 141/93, 48 h; outline: as §2
[10] = Selectivity index, ratio of CC50 for mouse J774 cells to IC50 for promastigote form of Leishmania amazonensis MHOM/Br/79/Maria; format: functional; outline: as §1
Leishmania donovani [11] = experiment: Leishmanicidal activity against promastigote form of Leishmania donovani MHOM/IN/80/DD8 after 48 hrs by resazurin dye-based fluorometric method; format: functional; conditions: MHOM/IN/80/DD8, 48 h; outline: as §2
Leishmania amazonensis [12] = experiment: Leishmanicidal activity against promastigote form of Leishmania amazonensis MHOM/Br/79/Maria after 48 hrs by resazurin dye-based fluorometric method; format: functional; outline: as §2
Leishmania infantum [13] = experiment: Potency index, ratio of miltefosine IC50 to compound IC50 for amastigote form of Leishmania infantum MCAN/ES/96/BCN150 infected in mouse J774 cells; format: functional
Leishmania infantum [14] = experiment: Antileishmanial activity against amastigote form of Leishmania infantum MCAN/ES/2001/UCM-10 infected in mouse J774.2 cells after 72 hrs by Giemsa staining-based assay; format: functional, cell-based; conditions: MCAN/ES/2001/UCM-10, J774.2, 72 h
Leishmania braziliensis = experiment: Antileishmanial activity against amastigote form of Leishmania braziliensis MHOM/BR/1975/M2904 infected in mouse J774.2 cells after 72 hrs by Giemsa staining-based assay; format: functional, cell-based; conditions: MHOM/BR/75/M2904, J774.2, 72 h
Leishmania donovani [15] = experiment: Antileishmanial activity against promastigote form of Leishmania donovani after 48 hrs by Alamar blue assay; format: functional
Outline: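 Promastigotes grown at 26 °C in Schneider's insect medium with 10% heat-inactivated FBS and penicillin/streptomycin, seeded at 2.5×10^5/well. Exposed to 1:2 serial dilutions (100–0.78 µg/mL final; DMSO stocks) for 48 h at 26 °C, then 2.5 mM resazurin added for 3 h. Fluorescence read at 535/590 nm; inhibition relative to untreated minus background. Triplicates; IC50 by probit; miltefosine reference.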

Row | SMILES | Ratio CC50/IC50 [1] | pIC50 (Leishmania infantum [2]) | Ratio CC50/IC50 [3] | Ratio CC50/IC50 [4] | Ratio CC50/IC50 [5] | pIC50 (Leishmania infantum [6]) | Ratio CC50/IC50 [7] | pIC50 (Leishmania amazonensis [8]) | CC50 at 48 h [9] [µM] | pIC50 (Leishmania guyanensis) | Ratio CC50/IC50 [10] | pIC50 (Leishmania donovani [11]) | pIC50 (Leishmania amazonensis [12]) | Ratio IC50 (Leishmania infantum [13]) | pIC50 (Leishmania infantum [14]) | pIC50 (Leishmania braziliensis) | pIC50 (Leishmania donovani [15])
1 | CC(C)c1cc2c(cc1[N+](=O)[O-])[C@@]1(C)CCC[C@@](C)(CNC(=O)c3ccccc3)[C@@H]1CC2=O | >37 | 4.62 | >5 | >11 | >8 | 4.76 | >54 | 5.43 | > 200 | 4.41 | >16 | 5.27 | 4.91 |  |  |  | 
2 | CC(C)c1ccc2c(c1)C(=O)C[C@H]1[C@](C)(CNC(=O)c3ccccc3)CCC[C@]21C | >50 | 5.06 | >23 | >80 | >23 | 5.60 | >67 | 5.52 | > 200 | 5.07 | >41 | 5.40 | 5.31 | 23 |  |  | 
3 | CC(C)c1cc2c(cc1[N+](=O)[O-])[C@@]1(C)CCC[C@@](C)(CNC(=O)c3ccccc3)[C@@H]1CC2 | >62 | 4.95 | >2 | >61 | >18 | 5.48 | >57 | 5.46 | > 200 | 4.02 | >10 | 5.49 | 4.68 | 18 |  |  | 
4 | CC(=O)NC[C@]1(C)CCC[C@]2(C)c3ccc(C(C)C)cc3CC[C@@H]12 |  |  |  |  |  |  |  |  | 21.6 |  |  |  |  |  |  |  | 
5 | CC(C)c1ccc2c(c1)CC[C@H]1[C@](C)(CNC(=O)c3ccccc3)CCC[C@]21C | >90 | 5.51 | >10 | >42 | >64 | 5.33 | >40 | 5.30 | > 200 | 4.69 | >54 | 5.66 | 5.43 |  |  |  | 
6 | COC(=O)C[C@@]1(C)CCC[C@]2(C)c3cc(O)c(C(C)C)cc3CC[C@@H]12 |  |  |  |  |  |  |  |  |  |  |  |  |  |  | 4.46 to 4.65 | 4.46 to 4.65 | 
7 | CC(=O)NC[C@]1(C)CCC[C@]2(C)c3ccc(C(C)C)cc3C(=O)C[C@@H]12 |  |  |  |  |  |  |  |  | 72.3 |  |  |  |  |  |  |  | 
8 | CC(=O)NC[C@]1(C)CCC[C@]2(C)c3ccc(C(C)C)cc3-c3[nH]c4ccc(F)cc4c3[C@@H]12 | 10.3 | 5.82 |  |  | 19.2 |  |  |  | 28.8 |  | 7.2 | 5.55 | 5.40 |  |  |  | 
9 | CC(=O)NC[C@]1(C)CCC[C@]2(C)c3cc([N+](=O)[O-])c(C(C)C)cc3C(=O)C[C@@H]12 |  |  |  |  |  |  |  |  | 39.2 |  |  |  |  |  |  |  | 
10 | COC(=O)C[C@]1(C)CCC[C@]2(C)c3cc(O)c(C(C)C)cc3CC[C@@H]12 |  |  |  |  |  |  |  |  |  |  |  |  |  |  | 4.46 to 4.65 | 4.46 to 4.65 | 
11 | CC(=O)NC[C@]1(C)CCC[C@]2(C)c3cc([N+](=O)[O-])c(C(C)C)cc3CC[C@@H]12 |  |  |  |  |  |  |  |  | 13.7 |  |  |  |  |  |  |  | 
12 | CC(C)c1ccc2c(c1)CC[C@H]1[C@](C)(CN)CCC[C@]21C |  |  |  |  |  |  |  |  | 14.5 |  |  |  |  |  |  |  | 
13 | CC(C)c1cc2c(cc1O)[C@@]1(C)CCCC(C)(C)[C@@H]1CC2 [FERRUGINOL] |  |  |  |  |  |  |  |  |  |  |  |  |  |  |  |  | 4.91
14 | CCCCCCCCCCCCCCCCOP(=O)([O-])OCC[N+](C)(C)C [MILTEFOSINE] | 909 | 5.47 | 7.5 | 2.3 | 40.1 | 4.24 | 8.2 | 4.78 | 136 | 4.74 | 2.9 | 6.82 | 4.32 |  |  |  | 
